Results taken from ChEMBL document CHEMBL1126740, “(S)- and (R)-8-(di-n-propylamino)-6,7,8,9-tetrahydro-3H-benz[e]indole-1-carbaldehyde: a new class of orally active 5-HT1A-receptor agonists” (J Med Chem, 1993).
Calls of active or inactive are those of the source. The calls are words filed in the database; no cut-off is given here.

Tests used:
[1] = test system: Rattus norvegicus; experiment: Maximal reduction in percent (Partial response) of DOPA accumulation rat limbic system at highest test dose of 50 uM/Kg (sc); assay type: functional
[2] = molecular target: T1, D(2) dopamine receptor (Rattus norvegicus, UniProt P61169); experiment: Displacement of [3H]spiperone from dopamine receptor D2
Procedure, shortened: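 Rat striatal membranes in 50 mM potassium phosphate buffer (3 mg original tissue) incubated with 0.5 nM [3H]spiperone for 10 min at 37 °C. Nonspecific binding was defined with 10 μM 6,7-ADTN. Ki was calculated by Cheng–Prusoff; triplicates, 3–7 experiments.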

[3] = molecular target: T2, 5-hydroxytryptamine receptor 1A (Rattus norvegicus, UniProt P19327); experiment: In vitro binding affinity against 5-hydroxytryptamine 1A receptor using [3H]8-OH-DPAT
T2 sequence (P19327 whole entry): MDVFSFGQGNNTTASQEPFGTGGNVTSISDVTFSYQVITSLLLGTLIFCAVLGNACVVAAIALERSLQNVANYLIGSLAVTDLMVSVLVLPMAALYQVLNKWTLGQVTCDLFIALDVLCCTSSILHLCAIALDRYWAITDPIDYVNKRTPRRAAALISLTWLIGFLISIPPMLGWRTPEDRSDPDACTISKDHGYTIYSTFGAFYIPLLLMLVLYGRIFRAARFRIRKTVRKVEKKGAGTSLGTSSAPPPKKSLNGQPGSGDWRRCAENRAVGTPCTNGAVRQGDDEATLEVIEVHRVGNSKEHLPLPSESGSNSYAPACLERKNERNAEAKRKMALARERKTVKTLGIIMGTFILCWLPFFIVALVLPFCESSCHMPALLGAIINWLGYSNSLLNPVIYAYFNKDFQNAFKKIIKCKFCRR
Procedure, shortened: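 Rat whole-brain membranes (brainstem and cerebellum removed) in 50 mM Tris pH 8.0 containing NaCl, CaCl2, MgCl2 and 10 μM pargyline, 10 mg tissue per tube. Nonspecific binding was defined with 10 μM 5-HT. IC50 was taken by semi-log linear regression and Ki by Cheng–Prusoff; triplicates.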

[4] = test system: Rattus norvegicus; experiment: Maximal reduction in percent (Partial response) of 5-HTP accumulation rat hemispheres at highest test dose of 50 uM/Kg (sc); assay type: functional
Procedure, shortened: (§1)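 Male Sprague-Dawley rats were pretreated with reserpine 5 mg/kg sc 18 h before dosing. DOPA and 5-HTP in limbic system, striatum and hemispheres were measured by HPLC with electrochemical detection. Dose-response curves used 4–6 dose levels (n = 4) for each region; ED50 was estimated graphically. Partial responses are given as the maximal % reduction at the highest dose tested.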

[5] = species on record: Rattus norvegicus; experiment: Compound was tested for 5HT, Dopamine agonist mediated response in reserpine pretreated rats; mix DA, 5-HT syndrome; assay type: functional, organism-based
Procedure, shortened: (§2)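 Male Sprague-Dawley rats (200–300 g) were given reserpine 5 mg/kg sc 18 h before testing, then the test drug sc in the neck (n = 4). Motor activity was recorded by photocells for 30 min, with gross behaviour observed throughout. 5-HT syndrome: flat body posture, extended limbs, reciprocal forepaw treading. DA response: locomotion and stereotypies.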

[6] = test system: Rattus norvegicus; experiment: In vivo evaluation for DOPA accumulation in the hemispheres in male rats at highest dose tested at 50 uM/Kg; inactive; assay type: functional, organism-based; procedure, shortened: as §1
[7] = test system: Rattus norvegicus; experiment: Maximal reduction in percent (Partial response) of DOPA accumulation rat corpus striatum at highest test dose of 50 uM/Kg (sc); assay type: functional; procedure, shortened: as §1
[8] = test system: Rattus norvegicus; experiment: Maximal reduction in percent (Partial response) of DOPA accumulation rat limbic system at highest test dose of […] (sc); assay type: functional
[9] = test system: Rattus norvegicus; experiment: In vivo evaluation for 5-HTP accumulation in the hemispheres in male rats (sc); assay type: functional; procedure, shortened: as §1
[10] = test system: Rattus norvegicus; experiment: In vivo evaluation for 5-HTP accumulation in the limbic system in male rats (sc); assay type: functional; procedure, shortened: as §1
[11] = test system: Rattus norvegicus; experiment: In vivo evaluation for 5-HTP accumulation in the corpus striatum in male rats (sc); assay type: functional; procedure, shortened: as §1
[12] = test system: Rattus norvegicus; experiment: In vivo evaluation for DOPA accumulation in the hemispheres in male rats at highest dose tested; inactive; assay type: functional, organism-based; procedure, shortened: as §1
[13] = test system: Rattus norvegicus; experiment: In vivo evaluation for DOPA accumulation in the corpus striatum in male rats (sc); assay type: functional; procedure, shortened: as §1
[14] = test system: Rattus norvegicus; experiment: In vivo evaluation for DOPA accumulation in the limbic system in male rats (sc); assay type: functional; procedure, shortened: as §1
[15] = test system: Rattus norvegicus; experiment: Maximal reduction in percent (Partial response) of DOPA accumulation rat hemispheres at highest test dose of 4.0 uM/kg (sc); assay type: functional; procedure, shortened: as §1
[16] = species on record: Rattus norvegicus; experiment: Compound was tested for 5-HT behavioral response in reserpine pretreated rats; +5HT syndrome; assay type: functional, organism-based; procedure, shortened: as §2
[17] = molecular target: T1, D(2) dopamine receptor; experiment: In vitro binding affinity against dopamine receptor D2 using [3H]-Raclopride as radioligand in CHO cells (sc); assay type: cell-based
[18] = test system: Rattus norvegicus; experiment: In vivo evaluation for DOPA accumulation in the hemispheres in male rats at highest test dose of 12.5 uM/Kg (sc); inactive; assay type: functional, organism-based; procedure, shortened: as §1
[19] = test system: Rattus norvegicus; experiment: In vivo evaluation for DOPA accumulation in the hemispheres in male rats (sc); assay type: functional; procedure, shortened: as §1
[20] = species on record: Rattus norvegicus; experiment: Compound was tested for 5HT, Dopamine agonist mediated response in reserpine pretreated rats; no change; assay type: functional, organism-based; procedure, shortened: as §2

T1 sequence (P61169 whole entry): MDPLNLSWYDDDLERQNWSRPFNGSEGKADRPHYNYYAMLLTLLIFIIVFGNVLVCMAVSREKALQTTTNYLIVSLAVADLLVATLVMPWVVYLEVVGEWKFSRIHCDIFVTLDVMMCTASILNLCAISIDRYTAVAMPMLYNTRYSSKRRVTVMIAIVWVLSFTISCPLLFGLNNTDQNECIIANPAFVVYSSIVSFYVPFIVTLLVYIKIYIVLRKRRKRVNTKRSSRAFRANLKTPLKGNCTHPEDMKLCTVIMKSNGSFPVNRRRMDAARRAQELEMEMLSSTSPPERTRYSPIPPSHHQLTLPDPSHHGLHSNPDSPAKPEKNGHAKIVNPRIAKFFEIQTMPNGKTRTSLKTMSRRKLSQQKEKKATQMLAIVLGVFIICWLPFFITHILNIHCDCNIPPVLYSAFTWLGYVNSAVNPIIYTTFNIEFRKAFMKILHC

| Compound | Reduction [1] [%] | Ki [2] [nM] | Ki [3] [nM] | Reduction [4] [%] | Behavioral response [5] | ED50 [6] | Reduction [7] [%] | Reduction [8] [%] | ED50 [9] [µmol/kg] | ED50 [10] [µmol/kg] | ED50 [11] [µmol/kg] | ED50 [12] | ED50 [13] [µmol/kg] | ED50 [14] [µmol/kg] | Reduction [15] [%] | Behavioral response [16] | Ki [17] [nM] | ED50 [18] | ED50 [19] [µmol/kg] | Behavioral response [20] |
| --- | --- | --- | --- | --- | --- | --- | --- | --- | --- | --- | --- | --- | --- | --- | --- | --- | --- | --- | --- | --- |
| CCCN(CCC)C1CCc2cc3cc[nH]c3cc2C1 (stereo not drawn) | 30 | 350 | 570 | 35 | Active | inactive | 51 | – | – | – | – | – | – | – | – | – | – | – | – | – |
| CCCN(CCC)[C@@H]1CCc2ccc3[nH]ccc3c2C1 | – | 100 | – | – | Active | – | – | 37 | 0.41 | 0.2 | 0.25 | inactive | 0.16 | – | – | – | – | – | – | – |
| CN(C)C1CCc2ccc3[nH]ccc3c2C1 (racemic) | – | – | – | – | – | – | – | – | 0.4 | 0.3 | 0.3 | – | 0.4 | 0.3 | 34 | Active | – | – | – | – |
| CCCN(CCC)C1CCc2ccc3[nH]cc(C=O)c3c2C1 (racemic) | – | 120 | – | – | – | – | – | – | 0.067 | 0.06 | 0.054 | – | 1.8 | 0.47 | – | Active | 40 | inactive | – | – |
| CN(C)[C@H]1CCc2ccc3[nH]ccc3c2C1 | – | – | – | – | – | – | – | – | 2.7 | 3.9 | 3.9 | – | 8 | 4.2 | – | – | – | – | 13 | inactive |
